The source made the active and inactive calls.
Key:
[1] = biological target: Cyclin-dependent kinase 8 (Homo sapiens) (UniProt P49336); test: Binding affinity to wild-type human partial length CDK8 (M1 to T360 residues) expressed in bacterial expression system assessed as remaining unbound target protein level at 1000 nM by Kinomescan method relative to control
[2] = biological target: SNF-related serine/threonine-protein kinase (Homo sapiens) (UniProt Q9NRH2); test: Binding affinity to wild-type human partial length SNRK (M1 to E339 residues) expressed in mammalian expression system assessed as remaining unbound target protein level at 1000 nM by Kinomescan method relative to control
[3] = biological target: MAP kinase-interacting serine/threonine-protein kinase 2 (Homo sapiens) (UniProt Q9HBH9); test: Binding affinity to wild-type human partial length MKNK2 (G63 to S388 residues) expressed in mammalian expression system assessed as remaining unbound target protein level at 1000 nM by Kinomescan method relative to control
[4] = biological target: Proto-oncogene tyrosine-protein kinase receptor Ret (Homo sapiens) (UniProt P07949); test: Binding affinity to wild-type human partial length RET (E713 to D1014 residues) expressed in bacterial expression system assessed as remaining unbound target protein level at 1000 nM by Kinomescan method relative to control
[5] = biological target: Serine/threonine-protein kinase tousled-like 1 (Homo sapiens) (UniProt Q9UKI8); test: Binding affinity to wild-type human partial length TLK1 (K447 to A754 residues) expressed in bacterial expression system assessed as remaining unbound target protein level at 1000 nM by Kinomescan method relative to control
[6] = system: Tyrosine-protein kinase ABL1 (Homo sapiens), P00519 [F317I]; test: Binding affinity to human non-phosphorylated ABL1 F317I mutant (S229 to K512 residues) expressed in mammalian expression system assessed as remaining unbound target protein level at 1000 nM by Kinomescan method relative to control
How it was run: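 KINOMEscan competition-binding profiling across the panel of 468 kinases and mutants, with inhibitor tested at 1 μM. Binding is expressed as percent of control, with DMSO as the reference control.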

[7] = biological target: Ribosomal protein S6 kinase alpha-1 (Homo sapiens) (UniProt Q15418); test: Binding affinity to wild-type human partial length N-terminal RSK1 Kinase domain 1 (M1 to E388 residues) expressed in bacterial expression system assessed as remaining unbound target protein level at 1000 nM by Kinomescan method relative to control
[8] = biological target: Cyclin-dependent kinase 9 (Homo sapiens, UniProt P50750); test: Inhibition of CDK9 in human HL60 cells assessed as decrease in phosphorylation at Thr 186 residues up to 3 uM after 2 hrs by immunoblotting analysis; format: cell-based
HL-60 = test: Induction of apoptosis in human HL60 cells assessed as decrease in BCL-2 level up to 3 uM after 2 hrs by immunoblotting analysis; format: functional, cell-based
[9] = biological target: Mitogen-activated protein kinase kinase kinase 2 (Homo sapiens) (UniProt Q9Y2U5); test: Binding affinity to wild-type human partial length MAP3K2 (S315 to H619 residues) expressed in mammalian expression system assessed as remaining unbound target protein level at 1000 nM by Kinomescan method relative to control
How it was run: (§1)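 KINOMEscan binding panel of 468 kinases/mutants. Inhibitor was tested at a single concentration of 1 μM. Binding is reported as percent of control, defined relative to a DMSO control.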

[10] = biological target: Serine/threonine-protein kinase Chk2 (Homo sapiens) (UniProt O96017); test: Binding affinity to wild-type human partial length CHEK2 (S253 to E574 residues) expressed in bacterial expression system assessed as remaining unbound target protein level at 1000 nM by Kinomescan method relative to control
[11] = biological target: Serine/threonine-protein kinase ICK (Homo sapiens) (UniProt Q9UPZ9); test: Binding affinity to wild-type human partial length ICK (M1 to P314 residues) expressed in mammalian expression system assessed as remaining unbound target protein level at 1000 nM by Kinomescan method relative to control; how it was run: as §1
[12] = biological target: Dual specificity mitogen-activated protein kinase kinase 4 (Homo sapiens) (UniProt P45985); test: Binding affinity to wild-type human partial length MEK4 (S84 to D399 residues) expressed in mammalian expression system assessed as remaining unbound target protein level at 1000 nM by Kinomescan method relative to control; how it was run: as §1
[13] = biological target: Serine/threonine-protein kinase WNK3 (Homo sapiens) (UniProt Q9BYP7); test: Binding affinity to wild-type human partial length WNK3 (M1 to D434 residues) expressed in mammalian expression system assessed as remaining unbound target protein level at 1000 nM by Kinomescan method relative to control
[14] = biological target: Ephrin type-A receptor 2 (Homo sapiens) (UniProt P29317); test: Binding affinity to wild-type human partial length EPHA2 (T593 to V891 residues) expressed in bacterial expression system assessed as remaining unbound target protein level at 1000 nM by Kinomescan method relative to control
[15] = biological target: Myosin light chain kinase family member 4 (Homo sapiens) (UniProt Q86YV6); test: Binding affinity to wild-type human partial length MYLK4 (V79 to S380 residues) expressed in bacterial expression system assessed as remaining unbound target protein level at 1000 nM by Kinomescan method relative to control; how it was run: as §1
[16] = biological target: Ribosomal protein S6 kinase alpha-5 (Homo sapiens) (UniProt O75582); test: Binding affinity to wild-type human partial length N-terminal RPS6KA5 kinase domain 1 expressed in bacterial expression system assessed as remaining unbound target protein level at 1000 nM by Kinomescan method relative to control
Homo sapiens = species: Homo sapiens; test: Selectivity ratio of IC50 for recombinant full length His-tagged human CDK2/CyclinA to IC50 for recombinant full length His-tagged human CDK9/CyclinT1
[17] = biological target: Calcium/calmodulin-dependent protein kinase type II subunit alpha (Homo sapiens) (UniProt Q9UQM7); test: Binding affinity to wild-type human partial length CAMK2A (M1 to K328 residues) expressed in bacterial expression system assessed as remaining unbound target protein level at 1000 nM by Kinomescan method relative to control
How it was run: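 Profiled in a KINOMEscan binding panel with the inhibitor at a single concentration of 1 μM. Binding to each kinase was read out as percent of control, relative to a DMSO control. Strong binders were defined as those with a percent control value below 1.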

[18] = biological target: Dual specificity mitogen-activated protein kinase kinase 2 (Homo sapiens) (UniProt P36507); test: Binding affinity to wild-type human full length MEK2 (M1 to V400 residues) expressed in mammalian expression system assessed as remaining unbound target protein level at 1000 nM by Kinomescan method relative to control
How it was run: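 KINOMEscan competition binding profile across a panel of 468 kinases and mutants, with the inhibitor tested at a single concentration of 1 μM. Binding is reported as percent of control, meaning signal relative to a DMSO control.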

[19] = biological target: Serine/threonine-protein kinase LATS1 (Homo sapiens) (UniProt O95835); test: Binding affinity to wild-type human partial length LATS1 (Q678 to V1130 residues) expressed in bacterial expression system assessed as remaining unbound target protein level at 1000 nM by Kinomescan method relative to control

Chain of Tyrosine-protein kinase ABL1 (Homo sapiens), P00519 [F317I] (P00519 whole entry F317I, the tested form may be a part): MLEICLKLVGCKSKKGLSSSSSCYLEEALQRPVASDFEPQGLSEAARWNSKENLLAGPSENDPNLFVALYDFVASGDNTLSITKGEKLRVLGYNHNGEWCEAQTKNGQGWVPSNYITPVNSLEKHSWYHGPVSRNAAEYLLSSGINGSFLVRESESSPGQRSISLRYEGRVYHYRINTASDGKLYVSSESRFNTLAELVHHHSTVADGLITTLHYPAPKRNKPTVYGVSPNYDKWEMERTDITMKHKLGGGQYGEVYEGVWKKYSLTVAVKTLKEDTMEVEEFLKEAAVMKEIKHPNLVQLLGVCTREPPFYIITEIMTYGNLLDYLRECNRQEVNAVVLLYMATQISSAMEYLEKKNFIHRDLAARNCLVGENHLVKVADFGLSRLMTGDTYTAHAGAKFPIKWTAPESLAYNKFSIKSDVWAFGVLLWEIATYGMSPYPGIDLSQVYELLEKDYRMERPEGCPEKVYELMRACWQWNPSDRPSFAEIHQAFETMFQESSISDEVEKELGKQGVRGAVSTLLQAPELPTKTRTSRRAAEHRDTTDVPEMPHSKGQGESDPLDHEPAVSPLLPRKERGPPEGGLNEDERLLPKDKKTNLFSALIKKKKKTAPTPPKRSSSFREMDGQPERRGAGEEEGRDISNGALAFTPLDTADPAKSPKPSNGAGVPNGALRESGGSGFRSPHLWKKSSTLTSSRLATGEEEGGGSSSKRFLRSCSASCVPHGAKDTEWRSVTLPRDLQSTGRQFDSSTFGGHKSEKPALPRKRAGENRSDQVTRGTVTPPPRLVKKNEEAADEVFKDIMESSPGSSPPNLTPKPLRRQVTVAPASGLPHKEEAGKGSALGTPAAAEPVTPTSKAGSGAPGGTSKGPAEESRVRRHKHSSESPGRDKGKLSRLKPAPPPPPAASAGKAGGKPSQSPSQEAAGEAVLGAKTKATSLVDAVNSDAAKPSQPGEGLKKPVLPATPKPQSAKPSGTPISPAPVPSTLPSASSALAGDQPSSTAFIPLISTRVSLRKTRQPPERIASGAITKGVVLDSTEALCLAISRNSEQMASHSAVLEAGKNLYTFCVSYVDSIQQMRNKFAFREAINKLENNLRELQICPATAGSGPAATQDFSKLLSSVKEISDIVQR
Chain of Ephrin type-A receptor 2 (Homo sapiens) (P29317 whole entry, the tested form may be a part): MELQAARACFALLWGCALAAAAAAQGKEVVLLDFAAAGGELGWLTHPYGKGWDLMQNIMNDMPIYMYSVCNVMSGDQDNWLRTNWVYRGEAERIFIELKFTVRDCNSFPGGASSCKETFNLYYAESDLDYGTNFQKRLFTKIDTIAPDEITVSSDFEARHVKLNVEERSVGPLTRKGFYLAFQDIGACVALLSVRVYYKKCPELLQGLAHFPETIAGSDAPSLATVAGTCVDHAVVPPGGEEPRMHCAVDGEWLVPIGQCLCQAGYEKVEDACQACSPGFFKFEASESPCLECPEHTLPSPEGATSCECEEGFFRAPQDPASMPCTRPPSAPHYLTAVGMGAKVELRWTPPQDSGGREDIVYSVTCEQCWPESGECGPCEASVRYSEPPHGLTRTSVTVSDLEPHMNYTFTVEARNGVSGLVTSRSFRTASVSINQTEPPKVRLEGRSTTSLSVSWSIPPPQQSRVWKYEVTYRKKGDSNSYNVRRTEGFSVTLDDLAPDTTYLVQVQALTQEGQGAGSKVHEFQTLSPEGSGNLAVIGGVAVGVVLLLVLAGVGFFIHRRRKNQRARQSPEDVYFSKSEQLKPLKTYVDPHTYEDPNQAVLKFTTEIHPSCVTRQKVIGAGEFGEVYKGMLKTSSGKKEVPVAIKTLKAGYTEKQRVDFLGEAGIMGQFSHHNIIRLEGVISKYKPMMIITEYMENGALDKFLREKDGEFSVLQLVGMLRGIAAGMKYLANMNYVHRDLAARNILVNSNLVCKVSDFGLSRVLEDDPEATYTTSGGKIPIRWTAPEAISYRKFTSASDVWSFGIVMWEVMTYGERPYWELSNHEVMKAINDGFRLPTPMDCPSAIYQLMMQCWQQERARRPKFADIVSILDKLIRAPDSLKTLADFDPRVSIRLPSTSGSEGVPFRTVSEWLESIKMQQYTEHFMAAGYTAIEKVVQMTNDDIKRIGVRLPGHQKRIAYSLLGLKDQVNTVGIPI
Chain of Serine/threonine-protein kinase WNK3 (Homo sapiens) (Q9BYP7 whole entry, the tested form may be a part): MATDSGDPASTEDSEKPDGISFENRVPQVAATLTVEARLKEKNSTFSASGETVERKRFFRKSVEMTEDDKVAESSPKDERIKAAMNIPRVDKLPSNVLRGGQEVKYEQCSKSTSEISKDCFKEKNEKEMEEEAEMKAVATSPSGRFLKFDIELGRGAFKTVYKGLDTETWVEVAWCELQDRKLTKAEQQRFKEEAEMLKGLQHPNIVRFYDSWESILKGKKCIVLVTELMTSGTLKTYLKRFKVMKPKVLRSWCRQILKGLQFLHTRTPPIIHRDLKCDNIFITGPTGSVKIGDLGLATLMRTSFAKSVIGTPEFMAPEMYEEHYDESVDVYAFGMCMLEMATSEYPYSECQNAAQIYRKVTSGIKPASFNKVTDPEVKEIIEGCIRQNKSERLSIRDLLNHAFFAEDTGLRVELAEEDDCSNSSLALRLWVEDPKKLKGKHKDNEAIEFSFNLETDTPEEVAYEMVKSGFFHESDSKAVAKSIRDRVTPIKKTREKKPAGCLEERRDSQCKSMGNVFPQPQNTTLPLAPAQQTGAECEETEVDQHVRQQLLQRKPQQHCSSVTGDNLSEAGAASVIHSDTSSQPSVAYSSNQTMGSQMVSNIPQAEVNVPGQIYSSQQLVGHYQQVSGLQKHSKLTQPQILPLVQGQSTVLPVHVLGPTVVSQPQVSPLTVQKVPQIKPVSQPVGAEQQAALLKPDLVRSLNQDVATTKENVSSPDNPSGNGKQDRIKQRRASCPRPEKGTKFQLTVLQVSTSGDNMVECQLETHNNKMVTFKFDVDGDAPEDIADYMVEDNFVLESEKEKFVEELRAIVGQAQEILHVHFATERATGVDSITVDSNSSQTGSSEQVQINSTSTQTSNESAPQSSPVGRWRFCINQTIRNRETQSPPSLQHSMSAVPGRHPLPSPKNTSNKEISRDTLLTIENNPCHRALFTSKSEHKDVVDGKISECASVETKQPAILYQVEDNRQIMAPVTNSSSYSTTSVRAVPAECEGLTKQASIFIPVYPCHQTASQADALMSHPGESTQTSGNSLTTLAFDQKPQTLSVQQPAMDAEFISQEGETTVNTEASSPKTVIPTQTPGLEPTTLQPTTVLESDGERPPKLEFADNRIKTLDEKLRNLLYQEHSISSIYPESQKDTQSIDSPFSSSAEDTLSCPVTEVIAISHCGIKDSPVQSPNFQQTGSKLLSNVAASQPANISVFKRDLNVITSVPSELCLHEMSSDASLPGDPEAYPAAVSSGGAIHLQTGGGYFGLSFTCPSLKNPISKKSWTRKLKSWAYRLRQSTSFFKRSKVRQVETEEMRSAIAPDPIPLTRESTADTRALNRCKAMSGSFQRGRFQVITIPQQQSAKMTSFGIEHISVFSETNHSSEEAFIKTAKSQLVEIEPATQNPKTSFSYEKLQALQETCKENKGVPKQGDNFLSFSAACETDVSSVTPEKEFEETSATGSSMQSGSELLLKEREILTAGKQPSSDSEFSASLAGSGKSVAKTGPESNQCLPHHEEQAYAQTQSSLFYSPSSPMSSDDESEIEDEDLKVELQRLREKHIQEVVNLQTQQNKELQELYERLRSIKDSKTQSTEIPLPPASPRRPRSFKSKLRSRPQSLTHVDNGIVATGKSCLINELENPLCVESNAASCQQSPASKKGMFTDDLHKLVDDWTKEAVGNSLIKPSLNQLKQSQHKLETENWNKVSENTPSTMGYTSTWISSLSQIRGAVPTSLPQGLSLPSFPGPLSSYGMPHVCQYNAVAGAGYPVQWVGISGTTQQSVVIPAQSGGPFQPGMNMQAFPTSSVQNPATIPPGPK
Chain of Serine/threonine-protein kinase ICK (Homo sapiens) (Q9UPZ9 whole entry, the tested form may be a part): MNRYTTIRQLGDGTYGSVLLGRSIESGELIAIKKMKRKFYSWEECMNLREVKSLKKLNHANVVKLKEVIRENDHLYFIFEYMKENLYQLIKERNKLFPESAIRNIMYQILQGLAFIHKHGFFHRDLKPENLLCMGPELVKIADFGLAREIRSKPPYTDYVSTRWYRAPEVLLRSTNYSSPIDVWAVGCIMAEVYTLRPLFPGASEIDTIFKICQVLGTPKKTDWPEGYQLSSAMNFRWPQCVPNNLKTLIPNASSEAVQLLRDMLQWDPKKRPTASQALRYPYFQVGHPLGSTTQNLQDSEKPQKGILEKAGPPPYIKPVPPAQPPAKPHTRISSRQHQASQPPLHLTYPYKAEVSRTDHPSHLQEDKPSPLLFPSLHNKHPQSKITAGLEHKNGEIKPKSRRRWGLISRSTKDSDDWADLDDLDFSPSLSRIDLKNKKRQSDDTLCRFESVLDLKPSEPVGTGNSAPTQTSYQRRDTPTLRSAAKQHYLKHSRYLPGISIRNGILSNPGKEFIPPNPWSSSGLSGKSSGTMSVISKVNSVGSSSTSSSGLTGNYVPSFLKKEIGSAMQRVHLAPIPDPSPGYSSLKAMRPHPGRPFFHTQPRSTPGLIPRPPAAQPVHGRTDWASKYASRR
Chain of Dual specificity mitogen-activated protein kinase kinase 2 (Homo sapiens) (P36507 whole entry, the tested form may be a part): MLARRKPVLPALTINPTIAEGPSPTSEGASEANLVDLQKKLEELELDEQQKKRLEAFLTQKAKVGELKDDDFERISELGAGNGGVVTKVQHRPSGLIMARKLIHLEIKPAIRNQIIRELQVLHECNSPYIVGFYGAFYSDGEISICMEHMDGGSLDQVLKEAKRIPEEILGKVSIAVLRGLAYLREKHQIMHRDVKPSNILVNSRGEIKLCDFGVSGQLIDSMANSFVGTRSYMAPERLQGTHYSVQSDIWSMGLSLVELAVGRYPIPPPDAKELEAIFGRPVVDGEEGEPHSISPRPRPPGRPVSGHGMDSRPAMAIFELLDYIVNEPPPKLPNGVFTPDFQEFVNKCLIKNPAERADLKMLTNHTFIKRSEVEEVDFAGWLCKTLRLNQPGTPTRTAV

COCCN[C@H]1CC[C@H](Nc2cc(-c3csc(NCC4(C#N)CCOCC4)n3)c(Cl)cn2)CC1
Activity [1]: 100% | Activity [2]: 100% | Activity [3]: 97% | Activity [4]: 100% | Activity [5]: 81% | Activity [6]: 90% | Activity [7]: 94% | inhibition [8]: inactive | Activity (HL-60): inactive | Activity [9]: 74% | Activity [10]: 90% | Activity [11]: 40% | Activity [12]: 99% | Activity [13]: 97% | Activity [14]: 84% | Activity [15]: 94% | Activity [16]: 100% | Ratio IC50 (Homo sapiens): > 1000 | Activity [17]: 100% | Activity [18]: 95% | Activity [19]: 96%

Source: ChEMBL document CHEMBL4261600 (Eur J Med Chem, 2018)
